In the library only some 11% were active in any assay of this set; here they are far more common.
WT yeast gro inh = growth inhibition of WT yeast, mitochondrial fusion screen. mitochondrial fusion phenotypic screen, WT strain. inhibition, % at 10 µM. 190,000 tested, 2.1% active; in the data active means inhibition above about 58%; tested in S. cerevisiae
Diaphorase inh = counter-screen for diaphorase-based assays: diaphorase inhibitors and chemical oxidizers | diaphorase resazurin-to-resorufin fluorescence, NADH, 16 min; bacterial (C. kluyveri) enzyme, not human | inhibition, % at 20 µM | 190,000 tested, 0.69% active | AID 1217;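 active means primary screen inhibition at 20 µM above a set limit, cut at about 50% in these data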;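 further: plate controls were DMSO with full reaction for no effect and wells lacking NADH for full effect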
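material = Clostridium kluyveri diaphorase enzyme | amount = 0.14 U/mL diaphorase, enzyme working solution | schedule = incubation 16 min, room temperature | detection = fluorescence of resorufin formed from resazurin, Ex 544/Em 590 nm | benchmarks = positive control minus NADH, DMSO neutral control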
G6PDH counter = inhibits Leuconostoc G6PDH, flagging false hits in G6PDH-based assays. inhibition, % at 5 µM. Purified L. mesenteroides G6PDH, diaphorase/resazurin coupled fluorescence, 45 min. 200,000 tested, 0.12% active
Diaph act CS = activates diaphorase or chemically reduces, flagging diaphorase assay artifacts; 190,000 tested, 0.005% active; activation factor at 20 µM; Diaphorase/resazurin coupled assay, resorufin fluorescence, 16 min; stronger effect = higher value; 1 = vehicle wells, 0 = NADH-free wells;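 active means diaphorase activity raised at least twofold by the compound at 20 µM; inactive means activation factor below 2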
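Test system: Clostridium kluyveri diaphorase, purified enzyme; input: enzyme 0.07 U/mL final; buffer or medium: 50 mM HEPES pH 7.4 with 4.542 mM MgCl2, 0.005% Tween 20; also added: 0.114 mM NADH and 0.1 mM resazurin, final amounts; schedule: 16 min enzyme reaction, ambient temperature; technique: fluorescence of resorufin, 544 nm excitation, 590 nm emission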
L major viab = inhibitors of Leishmania major promastigote growth. inhibition, % at 10 µM. Leishmania major promastigotes, resazurin fluorescence viability. 200,000 tested, 9% active;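 further: promastigotes grown with compound for 44 hours at 28 °C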
An asterisk follows results filed as active. Unless noted, no stated cut-off is given here; in the data, active means inhibition above about 50%; inactive means the rest.

`Cc1ccc(CC(NC(=O)c2ccccc2)C(=O)NC(CC(C)C)C(=O)O)cc1` (centres undefined) gave WT yeast gro inh 4.5, Diaphorase inh 6.5, G6PDH counter 7.7, Diaph act CS 0.9 and L major viab 36.5.
For COc1cc2[nH]c(=O)n(CCCC(=O)N3CC=C(c4ccccc4)CC3)c(=O)c2cc1OC the results were WT yeast gro inh 4.1, Diaphorase inh 58.1*, G6PDH counter 5.4, Diaph act CS 0.4 and L major viab 6.9.
For COc1cccc(-c2ccc(SCC(=O)N3CCc4ccccc43)nn2)c1 the results were WT yeast gro inh 12.7, Diaphorase inh 17.9, G6PDH counter -19.2, Diaph act CS 0.8 and L major viab -1.6.
For COc1ccc(-n2c(C)nc3sc4c(c3c2=O)CCC4)cc1 the results were WT yeast gro inh 1.0, Diaphorase inh 10.8, G6PDH counter -3.2, Diaph act CS 0.9 and L major viab -1.7.
Screening Cc1ccc(C)c2[nH]c(=O)c(CCNC(=O)c3cc4ccccc4o3)cc12 returned WT yeast gro inh -5.5, Diaphorase inh 24.9, G6PDH counter -21.0, Diaph act CS 0.8 and L major viab -6.1.
CCCCC1CCC(c2nc(-c3ccccn3)no2)CC1 (centres undefined) was read as WT yeast gro inh 9.6, Diaphorase inh 12.1, G6PDH counter 2.6, Diaph act CS 0.9 and L major viab -11.4.
Screening O=C(O)CC(NC(=O)C1c2ccccc2Oc2ccccc21)c1ccc(OC2CCCC2)cc1 (centres undefined) returned WT yeast gro inh -4.1, Diaphorase inh -7.5, G6PDH counter 2.0, Diaph act CS 1.1 and L major viab 2.8.
For O=C(Nc1ccccc1)Nc1cc(Cl)cc(Cl)c1 the results were WT yeast gro inh 88.9*, Diaphorase inh 18.6, G6PDH counter 11.2, Diaph act CS 0.8 and L major viab 3.9.
Cc1sc(-n2c(C)cc(/C=C3\SC(=S)NC3=O)c2C)c(C#N)c1C was read as WT yeast gro inh 76.7*, Diaphorase inh 43.1, G6PDH counter 2.8, Diaph act CS 0.6 and L major viab 22.0.
Clc1ccccc1Cc1noc(CN2CCN3CCCC3C2)n1 (centres undefined) was read as WT yeast gro inh 2.5, Diaphorase inh 13.6, G6PDH counter 6.6, Diaph act CS 0.9 and L major viab 74.8*.
CC1CCN(CCCNC(=O)c2ccc(CS(=O)(=O)Cc3ccccc3F)o2)CC1 was read as WT yeast gro inh -2.5, Diaphorase inh -2.2, G6PDH counter 11.5, Diaph act CS 1 and L major viab 5.0.
`COc1ccc(-c2csc(N(CC3CCCO3)C(=O)c3cccs3)n2)cc1` (centres undefined) gave WT yeast gro inh 47.3, Diaphorase inh 12.5, G6PDH counter -2.3, Diaph act CS 0.9 and L major viab 82.2*.
For Cc1cc(C)c(S(=O)(=O)NNC(=O)C2CCN(Cc3ccccc3)CC2)c(C)c1 the results were WT yeast gro inh -5.9, Diaphorase inh 1.9, G6PDH counter 5.4, Diaph act CS 1 and L major viab 91.1*.
For Cc1nccn1-c1ccc(C(F)(F)F)cc1[N+](=O)[O-] the results were WT yeast gro inh -28.5, Diaphorase inh -5.2, G6PDH counter 2.6, Diaph act CS 1.1 and L major viab -6.0.
C=C(C)COc1ccc(-c2[nH]ncc2-c2ccccc2)c(O)c1 was read as WT yeast gro inh 70.5*, Diaphorase inh 24.7, G6PDH counter 4.9, Diaph act CS 0.8 and L major viab 8.0.
Screening CCO[C@@H]1OC(C(=O)N2CCN(Cc3ccc4c(c3)OCO4)CC2)=C[C@H](C2CCCCC2)[C@H]1CCCO returned WT yeast gro inh 29.8, Diaphorase inh 8.1, G6PDH counter 4.1, Diaph act CS 0.9 and L major viab 66.8*.
For CCC(C)(C)NC(=O)C(c1ccccc1)N(Cc1cccs1)C(=O)Cn1nnc2ccccc21 (centres undefined) the results were L major viab 67.7*.
c1ccc(CC2CCN(C3=Nc4cccc5cccc3c45)CC2)cc1 was read as WT yeast gro inh 59.5, Diaphorase inh 26.0, G6PDH counter -35.4, Diaph act CS 0.7 and L major viab 100.1*.
Screening Cc1cc(N2CCOCC2)nc2ccc(NC(=S)N3CCN(c4ccccc4)CC3)cc12 returned WT yeast gro inh 17.1, Diaphorase inh 10.3, G6PDH counter 4.1, Diaph act CS 0.9 and L major viab 4.3.
Cc1cccc(NC(=S)N2CCC(N(C)CC3CCCO3)CC2)c1 (centres undefined) was read as WT yeast gro inh 11.3, Diaphorase inh 10.5, G6PDH counter 3.3, Diaph act CS 0.9 and L major viab 85.5*.
COc1ccc(C(O)C(CN2CCOCC2)c2ccccc2)cc1F (centres undefined) was read as WT yeast gro inh 26.0, Diaphorase inh -9.1, G6PDH counter 1.1, Diaph act CS 1.1 and L major viab 86.4*.
Screening COc1ccc(C2=C/C(=C\c3cccc(OC(C)=O)c3)C(=O)O2)cc1 returned WT yeast gro inh 20.1, Diaphorase inh 2.0, G6PDH counter 6.4, Diaph act CS 1 and L major viab 50.7*.
`O=C(CN1C(=O)NC2NC(=O)NC21)N/N=C/c1ccccc1F` (centres undefined) gave WT yeast gro inh 2.0, Diaphorase inh -3.5, G6PDH counter 5.7, Diaph act CS 1 and L major viab -6.1.
Screening O=C(c1ccccc1)c1cc(Cl)ccc1N1C(=O)C=CC1=O returned WT yeast gro inh 85.2*, Diaphorase inh 10.7, G6PDH counter 6.8, Diaph act CS 0.9 and L major viab -3.4.
`COc1cc(OC)c(NS(=O)(=O)c2cc(C(=O)OC(C)C(=O)NC3CC3)c(Cl)cc2Cl)cc1Cl` (centres undefined) gave WT yeast gro inh 7.7, Diaphorase inh 11.4, G6PDH counter 11.7, Diaph act CS 0.9 and L major viab 77.9*.
For CC(C)n1c(N2CCN(CC(=O)Nc3ccc4c(c3)OCCO4)CC2)nc2ccccc21 the results were WT yeast gro inh -12.5, Diaphorase inh 7.9, G6PDH counter 10.6, Diaph act CS 0.9 and L major viab 51.1*.
Screening c1ccc(OCc2noc(CN3CCC(C4CCCCC4)C3)n2)cc1 (centres undefined) returned WT yeast gro inh 39.7, Diaphorase inh 6.8, G6PDH counter 6.6, Diaph act CS 0.9 and L major viab 54.5*.
Screening COc1ccc2cc(/C(C)=N/NC(=O)c3cc(-c4cccnc4)nc4ccccc34)ccc2c1 returned WT yeast gro inh -25.1, Diaphorase inh -16.8, G6PDH counter 10.5, Diaph act CS 1.2 and L major viab -4.9.
For C/C(=N/NS(=O)(=O)c1ccc(C)cc1)c1cccc(NC(=O)c2cccc(Cl)c2)c1 the results were WT yeast gro inh 16.3, Diaphorase inh 27.7, G6PDH counter 6.5, Diaph act CS 0.7 and L major viab 9.4.
For c1cncc(CNc2ccc3c(c2)OCO3)c1 the results were WT yeast gro inh -9.5, Diaphorase inh 18.3, G6PDH counter 12.0, Diaph act CS 0.8 and L major viab 52.1*.
For COc1ccccc1CNC(=O)CN(C)CC(=O)Nc1cccc(F)c1 the results were WT yeast gro inh 8.5, Diaphorase inh 7.8, G6PDH counter -2.4, Diaph act CS 0.9 and L major viab -2.7.

Assay outcomes: PubChem BioAssay, several laboratories
